Test results reported in ChEMBL document CHEMBL4257575, “Discovery of Novel Flavonoid Dimers To Reverse Multidrug Resistance Protein 1 (MRP1, ABCC1) Mediated Drug Resistance in Cancers Using a High Throughput Platform with "Click Chemistry"” (J Med Chem, 2018).

target: Multidrug resistance-associated protein 1 (Homo sapiens, UniProt P33527); test: Inhibition of MRP1 in human 2008/MRP1 cells assessed as potentiation of doxorubicin-induced cytotoxicity by measuring cell survival at 2 uM after 5 days by MTS assay relative to control; type: cell-based; details: 120 h
Sequence (P33527 whole entry): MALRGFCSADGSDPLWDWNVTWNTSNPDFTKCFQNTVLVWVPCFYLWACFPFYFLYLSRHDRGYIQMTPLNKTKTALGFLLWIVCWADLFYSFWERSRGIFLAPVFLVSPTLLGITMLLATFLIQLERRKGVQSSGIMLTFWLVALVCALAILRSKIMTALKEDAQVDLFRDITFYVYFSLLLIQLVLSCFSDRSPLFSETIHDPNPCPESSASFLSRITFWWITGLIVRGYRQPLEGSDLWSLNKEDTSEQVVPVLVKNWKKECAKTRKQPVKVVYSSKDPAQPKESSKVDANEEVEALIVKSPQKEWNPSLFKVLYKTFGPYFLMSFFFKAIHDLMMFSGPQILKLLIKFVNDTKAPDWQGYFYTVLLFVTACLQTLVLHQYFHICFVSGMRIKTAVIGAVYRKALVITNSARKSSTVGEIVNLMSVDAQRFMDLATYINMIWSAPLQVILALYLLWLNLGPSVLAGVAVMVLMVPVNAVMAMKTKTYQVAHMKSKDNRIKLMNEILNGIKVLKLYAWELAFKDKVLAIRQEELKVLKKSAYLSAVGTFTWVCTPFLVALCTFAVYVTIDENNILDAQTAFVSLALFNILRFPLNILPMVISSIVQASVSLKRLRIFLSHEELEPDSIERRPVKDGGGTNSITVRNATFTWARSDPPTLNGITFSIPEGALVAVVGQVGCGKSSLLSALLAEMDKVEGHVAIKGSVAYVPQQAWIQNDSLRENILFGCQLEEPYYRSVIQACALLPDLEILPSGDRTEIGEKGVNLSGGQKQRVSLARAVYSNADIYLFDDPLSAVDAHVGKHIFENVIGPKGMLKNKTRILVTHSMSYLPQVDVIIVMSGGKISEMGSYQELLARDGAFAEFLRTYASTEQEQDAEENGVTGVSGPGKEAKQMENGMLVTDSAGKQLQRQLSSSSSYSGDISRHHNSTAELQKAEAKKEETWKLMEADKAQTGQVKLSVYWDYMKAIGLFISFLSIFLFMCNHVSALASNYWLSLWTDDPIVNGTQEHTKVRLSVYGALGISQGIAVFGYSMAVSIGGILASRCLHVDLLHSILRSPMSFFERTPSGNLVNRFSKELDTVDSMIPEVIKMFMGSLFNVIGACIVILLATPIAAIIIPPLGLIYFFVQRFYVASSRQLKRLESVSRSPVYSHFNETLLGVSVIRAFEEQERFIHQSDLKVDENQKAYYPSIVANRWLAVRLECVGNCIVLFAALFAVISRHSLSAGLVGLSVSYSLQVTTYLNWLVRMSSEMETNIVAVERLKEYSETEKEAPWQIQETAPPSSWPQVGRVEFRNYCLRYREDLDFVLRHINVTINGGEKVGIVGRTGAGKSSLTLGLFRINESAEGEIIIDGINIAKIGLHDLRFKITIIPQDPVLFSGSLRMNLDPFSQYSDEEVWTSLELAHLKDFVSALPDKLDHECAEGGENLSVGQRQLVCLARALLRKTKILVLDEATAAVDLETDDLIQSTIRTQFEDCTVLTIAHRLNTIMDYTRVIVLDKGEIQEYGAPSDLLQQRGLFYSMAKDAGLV
Outline: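 2008/MRP1 cells (retroviral human MRP1 transfectant; RPMI 1640, 10% FBS) at 4,000 per well, with 100 nM doxorubicin plus crude, unpurified click products in DMSO: 2 µM in the primary screen, 1 µM in the secondary. Incubated 5 days at 37 °C. MTS/PMS added for 2 h at 37 °C, absorbance read at 490 nm. % survival is relative to wells without DOX or product. Run in triplicate, at least three experiments.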

| SMILES | Survival [%] |
| --- | --- |
| O=c1c(OCc2ccccc2)c(-c2cccc(OCCOCCn3cc(CN(Cc4cn(CCOCCOc5cccc(-c6oc7ccccc7c(=O)c6OCc6ccccc6)c5)nn4)Cc4cn(CCOCCOc5cccc(-c6oc7ccccc7c(=O)c6OCc6ccccc6)c5)nn4)nn3)c2)oc2ccccc12 | 91 |
| O=C(/C=C/c1ccc(OCCCCc2cn(CCOCCOCCOc3ccc(-c4cc(=O)c5cc(F)ccc5o4)cc3)nn2)cc1)c1ccccc1O | 56 |
| O=c1cc(-c2ccc(OCCOCCn3cc(-c4cccc(-c5cn(CCOCCOc6ccc(-c7cc(=O)c8cc(F)ccc8o7)cc6)nn5)c4)nn3)cc2)oc2ccc(F)cc12 | 74 |
| O=c1cc(-c2ccccc2)oc2cc(OCCCCc3cn(CCOCCOc4ccc(-c5oc6ccccc6c(=O)c5OCc5ccccc5)cc4)nn3)ccc12 | 79 |
| C#CCCCOc1ccc(-c2cc(=O)c3ccccc3o2)cc1 | 74 |
| O=c1cc(-c2ccccc2)oc2cc(OCCOCCOCCn3cc(CN(Cc4ccccc4)Cc4cn(CCOCCOCCOc5ccc6c(=O)cc(-c7ccccc7)oc6c5)nn4)nn3)ccc12 | 74 |
| O=c1c(OCc2ccccc2)c(-c2cccc(OCCOCCn3cc(CNc4ccccc4)nn3)c2)oc2ccccc12 | 92 |
| O=c1[nH]c(-c2ccc(OCCCc3cn(CCOCCOCCOc4ccc(-c5oc6ccccc6c(=O)c5OCc5ccccc5)cc4)nn3)cc2)nc2ccccc12 | 68 |
| Cc1ccc2oc(-c3ccc(OCCOCCOCCn4cc(CCCOc5ccc(-c6nc7ccccc7c(=O)[nH]6)cc5)nn4)cc3)cc(=O)c2c1 | 72 |
| O=c1cc(-c2ccc(OCCOCCOCCn3cc(CN4CCN(Cc5cn(CCOCCOCCOc6ccc(-c7cc(=O)c8ccccc8o7)cc6)nn5)CC4)nn3)cc2)oc2ccccc12 | 100 |
| O=c1cc(-c2ccccc2)oc2cc(OCCOCCOCCn3cc(CN(CCOc4ccc5c(=O)cc(-c6ccccc6)oc5c4)Cc4ccccc4)nn3)ccc12 | 51 |
| O=c1c(OCc2ccccc2)c(-c2cccc(OCCOCCn3cc(CN4CCN(Cc5cn(CCOCCOc6cccc(-c7oc8ccccc8c(=O)c7OCc7ccccc7)c6)nn5)CC4)nn3)c2)oc2ccccc12 | 84 |
| O=c1c(OCc2ccccc2)c(-c2ccc(OCCOCCn3cc(-c4ccc(-c5cn(CCOCCOc6ccc(-c7oc8ccccc8c(=O)c7OCc7ccccc7)cc6)nn5)cc4)nn3)cc2)oc2ccccc12 | 82 |
| COCOc1cc(OCc2ccccc2)c2c(=O)cc(-c3ccc(OCCCc4cn(CCOCCOc5ccc(-c6cc(=O)c7cc(F)ccc7o6)cc5)nn4)cc3)oc2c1 | 63 |
| O=c1[nH]c(-c2ccc(OCCCc3cn(CCOCCOc4ccc(-c5oc6ccccc6c(=O)c5OCc5ccccc5)cc4)nn3)cc2)nc2ccccc12 | 64 |
| COc1cccc(COc2c(-c3ccc(OCCOCCn4cc(CCCOc5ccc(-c6cc(=O)c7ccc(F)cc7o6)cc5)nn4)cc3)oc3ccccc3c2=O)c1 | 61 |
| O=C(/C=C/c1ccc(OCCCCc2cn(CCOCCOc3ccc4c(=O)cc(-c5ccccc5)oc4c3)nn2)cc1)c1ccc(F)cc1O | 64 |
| [N-]=[N+]=NCCOCCOc1ccc(-c2oc3ccccc3c(=O)c2OCc2ccccc2)cc1 | 72 |
| O=c1cc(-c2ccccc2)oc2cc(OCCCCc3cn(CCOCCOCCOc4ccc5c(=O)cc(-c6ccccc6)oc5c4)nn3)ccc12 | 61 |
| COc1cccc(COc2c(-c3ccc(OCCOCCn4cc(CCCCOc5ccc6c(=O)cc(-c7ccccc7)oc6c5)nn4)cc3)oc3ccccc3c2=O)c1 | 86 |
| O=c1cc(-c2ccccc2)oc2cc(OCCOCCOCCn3cc(CN(Cc4cn(CCOCCOCCOc5ccc6c(=O)cc(-c7ccccc7)oc6c5)nn4)Cc4cn(CCOCCOCCOc5ccc6c(=O)cc(-c7ccccc7)oc6c5)nn4)nn3)ccc12 | 77 |

| SMILES | Survival [%] |
| --- | --- |
| [N-]=[N+]=NCCOCCOCCOc1ccc(-c2cc(=O)c3cc(F)ccc3o2)cc1 | 85 |
| O=c1cc(-c2ccccc2)oc2cc(OCCCc3cn(CCOCCOCCOc4ccc(-c5oc6ccccc6c(=O)c5OCc5ccccc5)cc4)nn3)ccc12 | 63 |
| O=c1cc(-c2ccc(OCCCc3cn(CCOCCOCCOc4ccc5c(=O)cc(-c6ccccc6)oc5c4)nn3)cc2)oc2cc(F)ccc12 | 52 |
| O=c1cc(-c2ccccc2)oc2cc(OCCn3cc(CN4CCN(Cc5cn(CCOc6ccc7occ(-c8ccccc8)c(=O)c7c6)nn5)CC4)nn3)ccc12 | 93 |
| C#CCN(C)CCN(C)CC#C | 87 |
| O=c1cc(-c2ccc(OCCOCCOCCn3cc(COCCOc4ccc5c(=O)cc(-c6ccccc6)oc5c4)nn3)cc2)oc2ccccc12 | 59 |
| O=c1cc(-c2ccccc2)oc2cc(OCCCc3cn(CCOCCOc4cccc(-c5oc6ccccc6c(=O)c5OCc5ccccc5)c4)nn3)ccc12 | 65 |
| O=c1c(OCc2ccccc2)c(-c2cccc(OCCOCCn3cc(-c4ccc(-c5cn(CCOCCOc6cccc(-c7oc8ccccc8c(=O)c7OCc7ccccc7)c6)nn5)cc4)nn3)c2)oc2ccccc12 | 82 |
| C#CCCCOc1ccc2c(=O)cc(-c3ccccc3)oc2c1 | 85 |
| O=Cc1ccc(OCCCCc2cn(CCOCCOc3cccc(-c4oc5ccccc5c(=O)c4OCc4ccccc4)c3)nn2)cc1 | 82 |
| O=C(/C=C/c1ccc(OCCCCc2cn(CCOCCOCCOc3ccc(-c4cc(=O)c5cc(F)ccc5o4)cc3)nn2)cc1)c1ccc(F)cc1O | 53 |
| O=C(/C=C/c1ccc(OCCCCc2cn(CCOCCOCCOc3ccc(-c4oc5ccccc5c(=O)c4OCc4ccccc4)cc3)nn2)cc1)c1ccc(F)cc1O | 68 |
| C#CCCCOc1ccc(-c2cc(=O)c3cc(F)ccc3o2)cc1 | 81 |
| C#CCCCCOc1ccc2c(=O)cc(-c3ccccc3)oc2c1 | 99 |
| CN(CCN(C)Cc1cn(CCOCCOc2ccc(-c3cc(=O)c4ccccc4o3)cc2)nn1)Cc1cn(CCOCCOc2ccc(-c3cc(=O)c4ccccc4o3)cc2)nn1 | 87 |
| O=c1cc(-c2ccc(OCCOCCOCCn3cc(-c4ccc(-c5cn(CCOCCOCCOc6ccc(-c7cc(=O)c8ccccc8o7)cc6)nn5)cc4)nn3)cc2)oc2ccccc12 | 83 |
| Cc1ccc(C(=O)/C=C/c2ccc(OCCCCc3cn(CCOCCOCCOc4ccc(-c5cc(=O)c6cc(C)ccc6o5)cc4)nn3)cc2)c(O)c1 | 61 |
| O=c1cc(-c2ccccc2)oc2cc(OCCOCc3cn(CCOCCOc4cccc(-c5oc6ccccc6c(=O)c5OCc5ccccc5)c4)nn3)ccc12 | 77 |
| O=Cc1ccc(OCCCCc2cn(CCOCCOCCOc3ccc(-c4oc5ccccc5c(=O)c4OCc4ccccc4)cc3)nn2)cc1 | 75 |
| O=c1cc(-c2ccccc2)oc2cc(OCCCc3cn(CCOCCOc4ccc(-c5oc6ccccc6c(=O)c5OCc5ccccc5)cc4)nn3)ccc12 | 51 |
| COc1cccc(COc2c(-c3ccc(OCCCCc4cn(CCOCCOCCOc5ccc6c(=O)cc(-c7ccccc7)oc6c5)nn4)cc3)oc3ccccc3c2=O)c1 | 78 |

| SMILES | Survival [%] |
| --- | --- |
| Cc1ccc2oc(-c3ccc(OCCOCCOCCn4cc(CCN5C(=O)c6ccccc6C5=O)nn4)cc3)cc(=O)c2c1 | 81 |
| COc1cccc(COc2c(-c3ccc(OCCOCCn4cc(-c5cccc(-c6cn(CCOCCOc7ccc(-c8oc9ccccc9c(=O)c8OCc8cccc(OC)c8)cc7)nn6)c5)nn4)cc3)oc3ccccc3c2=O)c1 | 82 |
| CN(CCN(C)Cc1cn(CCOCCOc2ccc(-c3oc4ccccc4c(=O)c3OCc3ccccc3)cc2)nn1)Cc1cn(CCOCCOc2ccc(-c3oc4ccccc4c(=O)c3OCc3ccccc3)cc2)nn1 | 76 |
| COc1cccc(COc2c(-c3ccc(OCCOCCn4cc(CCN5C(=O)c6ccccc6C5=O)nn4)cc3)oc3ccccc3c2=O)c1 | 75 |
| CCc1ccc(O)c(C(=O)/C=C/c2ccc(OCCCCc3cn(CCOCCOCCOc4ccc5c(=O)cc(-c6ccccc6)oc5c4)nn3)cc2)c1 | 79 |
| COc1cccc(COc2c(-c3ccc(OCCCCc4cn(CCOCCOc5ccc6c(=O)cc(-c7ccccc7)oc6c5)nn4)cc3)oc3ccccc3c2=O)c1 | 56 |
| Cc1ccc(O)c(C(=O)/C=C/c2ccc(OCCCCc3cn(CCOc4cccc5c(=O)cc(-c6ccccc6)oc45)nn3)cc2)c1 | 77 |
| O=c1cc(-c2ccc(OCCOCCn3cc(CNc4ccccc4)nn3)cc2)oc2ccc(F)cc12 | 81 |
| O=c1c(OCc2ccccc2)c(-c2ccc(OCCOCCn3cc(CN4CCN(Cc5cn(CCOCCOc6ccc(-c7oc8ccccc8c(=O)c7OCc7ccccc7)cc6)nn5)CC4)nn3)cc2)oc2ccccc12 | 58 |
| Cc1ccc2oc(-c3ccc(OCCOCCOCCn4cc(CN(Cc5ccccc5)Cc5cn(CCOCCOCCOc6ccc(-c7cc(=O)c8cc(C)ccc8o7)cc6)nn5)nn4)cc3)cc(=O)c2c1 | 52 |
| O=c1cc(-c2ccc(OCCCc3cn(CCOCCOc4ccc(-c5cc(=O)c6cc(F)ccc6o5)cc4)nn3)cc2)oc2cc(F)ccc12 | 55 |
| COc1cccc(COc2c(-c3ccc(OCCOCCn4cc(CN(CCOc5ccc6c(=O)cc(-c7ccccc7)oc6c5)Cc5ccccc5)nn4)cc3)oc3ccccc3c2=O)c1 | 79 |
| O=C(/C=C/c1ccc(OCCCCc2cn(CCOCCOc3ccc(-c4oc5ccccc5c(=O)c4OCc4ccccc4)cc3)nn2)cc1)c1ccc(F)cc1O | 69 |
| C#CCCCCOc1ccc(/C=C/C(=O)c2cc(CC)ccc2O)cc1 | 103 |
| O=C(/C=C/c1ccc(OCCCCc2cn(CCOCCOc3ccc(-c4cc(=O)c5cc(F)ccc5o4)cc3)nn2)cc1)c1ccccc1O | 72 |
| O=c1cc(-c2ccc(OCCOCCn3cc(-c4ccc(-c5cn(CCOCCOc6ccc(-c7cc(=O)c8ccccc8o7)cc6)nn5)cc4)nn3)cc2)oc2ccccc12 | 81 |
| Cc1ccc(C(=O)/C=C/c2ccc(OCCCCc3cn(CCOCCOCCOc4ccc(-c5cc(=O)c6ccccc6o5)cc4)nn3)cc2)c(O)c1 | 55 |
| Cc1ccc(C(=O)/C=C/c2ccc(OCCCCc3cn(CCOCCOCCOc4ccc(-c5cc(=O)c6cc(F)ccc6o5)cc4)nn3)cc2)c(O)c1 | 51 |
| O=c1c(OCc2ccccc2)c(-c2cccc(OCCOCCn3cc(-c4cccc(-c5cn(CCOCCOc6cccc(-c7oc8ccccc8c(=O)c7OCc7ccccc7)c6)nn5)c4)nn3)c2)oc2ccccc12 | 89 |
